Published values pooled from the literature.
Compare with care: the assays were run in different laboratories.
Cell line: MCF7
Effect on: cell growth or viability

| SMILES | test | conditions | IC50 [µM] |
| --- | --- | --- | --- |
| Oc1c(I)cc(Cl)c2cccnc12 | MTT | 48 h | 50.2 |
| Cc1ccc(O)c(/C=N/c2nc(Oc3ccccc3)nn2-c2ccc(C(=O)O)cc2)c1 | MTT |  | 30.3 |
| CC1(C)[C@@H](O)CC[C@]2(C)[C@H]3C(=O)C=C4[C@@H]5C[C@@](C)(C(=O)O)CC[C@]5(C)CC[C@@]4(C)[C@]3(C)CC[C@@H]12 | MTT | 48 h | > 100 |
| CC/C(=C(\c1ccc(O)cc1)c1ccc(OCCN(C)C)cc1)c1ccccc1 |  | 5 days | 4.22 |
| COc1cc(OC)c(/C=C/S(=O)(=O)Nc2ccc(OC)c(N)c2)c(OC)c1 | trypan blue | 96 h | 0.004 |
| O=C(NC(=S)NCc1ccc(CNC(=S)NC(=O)c2ccc3ccccc3c2)cc1)c1ccc2ccccc2c1 |  | 48 h | 1.19 |
| CN(C)CCn1cccc1/C=N/NC(=O)Nc1cc2c(Nc3ccc(F)c(Cl)c3)ncnc2cc1O[C@H]1CCOC1 | MTT | 72 h | 4.82 |
| Cc1ccc2nc(-c3cccc(O)c3)[nH]c2c1 | MTT | 48 h | > 100 |
| COc1cc([C@@H]2c3cc4c(cc3[C@@H](O[C@@H]3O[C@@H]5CO[C@@H](C)O[C@H]5[C@H](O)[C@H]3O)[C@H]3COC(=O)[C@H]23)OCO4)cc(OC)c1O | MTT | 48 h | 32.8 |
| O=C(N/N=C/CN1CCCC1)Nc1cc2c(Nc3ccc(F)c(Cl)c3)ncnc2cc1O[C@H]1CCOC1 | MTT | 72 h | 3.12 |
| CCOc1ccc(-c2nc3ccc(C)cc3[nH]2)cc1 | MTT | 48 h | > 100 |
| Nc1nc(Oc2ccccc2)nn1-c1ccc(C(=O)O)cc1 | MTT |  | 18.7 |
| O=C(N/N=C/c1cccn1CCN1CCCC1)Nc1cc2c(Nc3ccc(F)c(Cl)c3)ncnc2cc1O[C@H]1CCOC1 | MTT | 72 h | 1.2 |
| Cc1ccc2nc(-c3ccc(Cl)cc3Cl)[nH]c2c1 | MTT | 48 h | 57.2 |
| Oc1cccc(Nc2ccc3ncnc(Nc4cccc(C(F)(F)F)c4)c3c2)c1 | MTT | 24 h | 20.5 |
| Fc1cccc(Cl)c1-c1nc2ccccc2[nH]1 | MTT | 48 h | > 100 |
| F[B-](F)(F)F.[Fe+3].c1cc[cH-]c1.c1cc[cH-]c1 | MTT |  | 150 |
| COc1ccc(O)c(/C=N/c2nc(Oc3ccccc3)nn2-c2ccc(C(=O)O)cc2)c1 | MTT |  | 27.5 |
| O=C(NC(=S)Nc1ccccc1)c1ccc2ccccc2c1 |  | 48 h | 5.11 |
| Oc1c(Br)cc(Br)c2cccnc12 | MTT | 48 h | > 100 |
| O=C(/N=C1\S/C(=C\c2ccc(Cl)cc2)C(=O)N1C1CCCCC1)c1ccc2ccccc2c1 |  | 48 h | 6.93 |
| O=[N+]([O-])c1ccc(S(=O)(=O)NN=Cc2cn(CCN3CCOCC3)c3ccccc23)cc1 | MTT | 48 h | 82 |
| CC(C)Cc1ccc(-c2nn(-c3ccc(S(C)(=O)=O)cc3)cc2/C=N/N=c2\[nH]c(-c3ccc(Br)cc3)cs2)cc1 | MTT | 48 h | 8.26 |
| COc1cccc2c1C(=O)c1c(O)c3c(c(O)c1C2=O)C[C@@](O)(C(=O)CO)C[C@@H]3O[C@H]1C[C@H](N)[C@H](O)[C@H](C)O1 | SRB |  | 0.18 |

| SMILES | test | conditions | IC50 [µM] |
| --- | --- | --- | --- |
| COC(=O)/C=C1\S/C(=N\C(=O)c2ccc3ccccc3c2)N(C2CCCCC2)C1=O |  | 48 h | 14.3 |
| CCCCc1ccc2[nH]c(NC(=O)OC)nc2c1 | CCK-8 | 72 h | 0.0996 |
| COc1ccnc(Nc2ccc3ncnc(Nc4cccc(C(F)(F)F)c4)c3c2)c1 | MTT | 24 h | 5.84 |
| CC1CCC(OCn2c[n+](Cc3ccccc3)c3ccccc32)CC1 (centres unmarked) | MTT | 72 h | 27 |
| COc1cc(/C=N/c2nc(SC)nn2-c2ccc(C(=O)O)cc2)ccc1O | MTT |  | 29.4 |
| Cc1ccc2nc(-c3ccc([N+](=O)[O-])cc3)n(Cc3ccccc3Cl)c2c1 | MTT |  | 20.2 |
| O=C(N/N=C/c1cccn1CCCN1CCCCC1)Nc1cc2c(Nc3ccc(F)c(Cl)c3)ncnc2cc1O[C@H]1CCOC1 | MTT | 72 h | 1.32 |
| CC(C)NCC(O)COc1ccccc1-c1ccccc1OCC(O)CNC(C)C (centres unmarked) | MTT | 72 h | > 75 |
| CCN(CC)CCn1cccc1/C=N/NC(=O)Nc1cc2c(Nc3ccc(F)c(Cl)c3)ncnc2cc1O[C@H]1CCOC1 | MTT | 72 h | 1.28 |
| CCOc1cc(OCC)cc(C(=O)O[C@@H]2CN3Cc4c(cc5c(c4OC)OCO5)[C@@]24C=C[C@H](OC)C[C@@H]34)c1 | WST-1 |  | 6.3 |
| Oc1ccc(-c2ccc3ncnc(Nc4cccc(C(F)(F)F)c4)c3c2)cc1 | MTT | 24 h | 6.19 |
| Cc1ccc2nc(-c3ccccc3Cl)[nH]c2c1 | MTT | 48 h | > 100 |
| COc1ccc(C2=N[C@@H](c3ccc(Cl)cc3)[C@@H](c3ccc(Cl)cc3)N2C(=O)N2CCNC(=O)C2)c(OC(C)C)c1 | MTT | 48 h | 11 |
| CSc1ccc(-c2nc3ccc(C)cc3[nH]2)cc1 | MTT | 48 h | 45 |
| COc1cc2ncnc(Nc3ccc(F)c(Cl)c3)c2cc1NC(=O)N/N=C/c1cccn1CCN1CCN(C)CC1 | MTT | 72 h | 1.85 |
| Cc1ccc(S(=O)(=O)NN=Cc2cn(CCN3CCOCC3)c3ccccc23)cc1 | MTT | 48 h | 61.1 |
| CC(C)Cc1ccc(-c2nn(-c3ccc(S(C)(=O)=O)cc3)cc2/C=N\N=C2/NC(=O)CS2)cc1 | MTT | 48 h | 6.25 |
| O=S(=O)(NN=Cc1cn(CCN2CCOCC2)c2ccccc12)c1ccc2ccccc2c1 | MTT | 48 h | 29.9 |
| COc1cccc(-c2nc3ccccc3n2Cc2ccccc2)c1 | MTT |  | 24.8 |
| O=[N+]([O-])c1ccc(-c2csc(Nc3ccc4c(O)ncnc4c3)n2)cc1 | MTT |  | 3.09 |
| O=c1cc(-c2ccc(O)c(O)c2)oc2cc(O)cc(O)c12 | WST-1 | 48 h | 13.4 |
| COc1cc2ncnc(Nc3ccc(F)c(Cl)c3)c2cc1NC(=O)N/N=C/c1cccn1CCN1CCOCC1 | MTT | 72 h | 1.17 |
| Cc1ccc(-c2csc(Nc3ccc4c(O)ncnc4c3)n2)cc1 | MTT |  | 6.28 |
